Activity calls are given as the source filed them. The calls are words filed in the database; no cut-off is given here.
Tests used:
[1] = test system: Osteoblast; experiment: Induction of osteogenesis in rat calvaria-derived primary osteoblasts assessed as increase in Col1 mRNA level at 100 pM after 48 hrs by quantitative PCR analysis; type: functional, cell-based
Method in brief: (§1)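 Primary rat calvarial osteoblasts treated 48 h at 100 pM; BMP-2, Col1 and runx2 transcript levels quantified by qPCR (optimized protocol). Four independent experiments in triplicate per treatment point; mean ± SEM compared with control.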

[2] = test system: Osteoblast; experiment: Induction of osteogenesis in rat calvaria-derived primary osteoblasts assessed as increase in runx2 mRNA level at 100 pM after 48 hrs by quantitative PCR analysis; type: functional, cell-based; method in brief: as §1
[3] = test system: Osteoblast; experiment: Induction of osteogenesis in rat calvaria-derived primary osteoblasts assessed as increase in ALP activity at 10 pM after 48 hrs by bradford assay relative to control; type: functional, cell-based
Method in brief: (§2)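 Primary rat calvarial osteoblasts (2 × 10^3 cells) seeded and exposed to graded compound concentrations for 48 h; BMP-2 as positive control, vehicle as control. ALP measured with p-nitrophenylphosphate substrate, read at 405 nm, normalized to total protein by Bradford assay. Three independent experiments, six replicates per point; mean ± SEM, one-way ANOVA versus control.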

[4] = test system: Bone marrow cell; experiment: Induction of mineralization in rat femur-derived bone marrow cells at 100 pM after 21 days by Alizarin Red S staining; type: functional, cell-based
Method in brief: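 Rat bone marrow cells (2 × 10^5) seeded and incubated 21 days with 100 pM compound; cells fixed, stained with alizarin red-S, dye extracted and optical density measured colorimetrically. Four independent experiments in triplicate; mean ± SEM versus control.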

[5] = test system: Osteoblast; experiment: Induction of osteogenesis in rat calvaria-derived primary osteoblasts assessed as increase in BMP2 mRNA level at 100 pM after 48 hrs by quantitative PCR analysis; type: functional, cell-based; method in brief: as §1
[6] = Cytotoxicity against rat calvaria-derived primary osteoblasts assessed as cell viability by MTT assay; type: cell-based; details: osteoblast
[7] = test system: Osteoblast; experiment: Induction of osteogenesis in rat calvaria-derived primary osteoblasts assessed as increase in ALP activity at 100 pM after 48 hrs by bradford assay relative to control; type: functional, cell-based; method in brief: as §2
[8] = test system: Osteoblast; experiment: Induction of osteogenesis in rat calvaria-derived primary osteoblasts assessed as increase in ALP activity at 1 nM to 1 uM after 48 hrs by bradford assay relative to control; type: functional, cell-based; method in brief: as §2
[9] = test system: Osteoblast; experiment: Induction of osteogenesis in rat calvaria-derived primary osteoblasts assessed as increase in ALP activity after 48 hrs by bradford assay relative to control; type: functional, cell-based; method in brief: as §2

SMILES	Activity [1]	Activity [2]	Activity [3]	Activity [4]	Activity [5]	Activity [6]	Activity [7]	Activity [8]	Activity [9]
O=C(/C=C/c1ccc(O)cc1)OC[C@H]1O[C@@H](Oc2c(-c3ccc(O)cc3)oc3cc(O)cc(O)c3c2=O)[C@H](O)[C@@H](O)[C@@H]1O [TILIROSIDE]	Active	Active	Active	Active	Active	Non-toxic	Active	inactive	
O=c1cc(-c2ccc(O)c(O)c2)oc2cc(O[C@@H]3O[C@H](CO)[C@@H](O)[C@H](O)[C@H]3O)cc(O)c12									inactive
COc1cc(C(O)C(O)CO)ccc1Oc1ccc(-c2cc(=O)c3c(O)cc(O)cc3o2)cc1O (centres undefined) [PTEROSPERMIN A]	Active	Active	Active	Active	Active	Non-toxic	Active	inactive	
C[C@@H]1O[C@@H](O[C@H]2[C@H](Oc3cc(O)c4c(=O)cc(-c5ccc(O)c(O)c5)oc4c3)O[C@H](CO)[C@@H](O)[C@@H]2O)[C@H](O)[C@H](O)[C@H]1O									inactive
C=C[C@@](C)(CCC=C(C)C)O[C@@H]1O[C@H](CO[C@@H]2O[C@@H](C)[C@H](O)[C@@H](O)[C@H]2O)[C@@H](O)[C@H](O)[C@H]1O									inactive
CC1=CC(=O)CC(C)(C)[C@H]1/C=C/[C@H](C)O[C@@H]1O[C@H](CO)[C@@H](O)[C@H](O)[C@H]1O									inactive
O=c1cc(-c2cccc(O)c2)oc2cc(O)c(O[C@@H]3O[C@H](CO)[C@@H](O)[C@H](O)[C@H]3O)c(O)c12									inactive
O=C1OC(O)C=C1O (centres undefined) [PTEROSPERMIN C]	Active	Active	Active	Active	Active	Non-toxic	Active	inactive	

From ChEMBL document CHEMBL1806378, “Osteogenic constituents from Pterospermum acerifolium Willd. flowers” (Bioorg Med Chem Lett, 2011)
